One test deals with A549. The experiment in a line: Cytotoxicity against human A549 cells after 48 hrs by MTT assay. The class given is functional, cell-based. The note with it: A549, 48 h. Summed up: (§1)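 MTT assay. Cells seeded at 1×10^4 per well in DMEM or MEM with 10% FBS and grown 24 h at 37 °C under CO2. Compounds added for 48 h, then MTT (5 mg/mL stock) for 4 h. Formazan dissolved in DMSO and read at 570 nm. IC50 is the average of three independent experiments.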
Background: Formazan colour is commonly taken as a measure of viable cells.

For the next test, the system named is MDA-MB-231. Description: Cytotoxicity against human MDA-MB-231 cells after 48 hrs by MTT assay. The format is functional, cell-based. The settings on record: MDA-MB-231, 48 h. In outline:
as §1

A further test has as its system DU-145. The experiment in a line: Cytotoxicity against human DU145 cells after 48 hrs by MTT assay. The format is functional, cell-based. The settings on record: DU-145, 48 h. In outline: as §1
The next test deals with HeLa. Description: Cytotoxicity against human HeLa cells after 48 hrs by MTT assay. The class given is functional, cell-based. Summed up: as §1
The test system of the next test is HEK293. Description: Cytotoxicity against HEK293 cells after 48 hrs by MTT assay. The format is cell-based. The note with it: Homo sapiens, HEK293, 48 h. Summed up:
as §1

The test system of the next test is HT-29. Description: Cytotoxicity against human HT-29 cells after 48 hrs by MTT assay. The format is functional, cell-based. The note with it: HT-29, 48 h. Summed up:
as §1

On to `COc1cc([C@@H]2c3cc4c(cc3[C@@H](NC(=O)c3cc5c([nH]c6ccccc65)c(-c5ccc(Cl)cc5)n3)[C@H]3COC(=O)[C@H]23)OCO4)cc(OC)c1OC`, for which the IC50 was found to be 3.98 µM in the test with A549; 3.87 µM in the test with MDA-MB-231; 2.65 µM in the test with DU-145; 6.61 µM in the test with HeLa; 58.9 µM in the test with HEK293; 5.77 µM with HT-29.
On to `COc1ccccc1-c1nc(C(=O)N[C@@H]2c3cc4c(cc3[C@@H](c3cc(OC)c(OC)c(OC)c3)[C@H]3C(=O)OC[C@@H]32)OCO4)cc2c1[nH]c1ccccc12`, for which the IC50 with A549 came out at 1.94 µM; in the test with MDA-MB-231 it was 2.69 µM; in the test with DU-145, 1.41 µM; with HeLa it was 4.12 µM; in the test on HEK293 it was 107 µM; in the test with HT-29 it was 4.3 µM.
As for `COc1cc([C@@H]2c3cc4c(cc3[C@@H](NC(=O)c3cc5c([nH]c6ccccc65)c(-c5ccc(C)cc5)n3)[C@H]3COC(=O)[C@H]23)OCO4)cc(OC)c1OC`, the IC50 was found to be 16.8 µM with A549; 16.4 µM with MDA-MB-231; 8.74 µM in the test with DU-145; 9.77 µM in the test on HeLa; 59.4 µM with HEK293; 20 µM with HT-29.
For the molecule `COc1cc([C@@H]2c3cc4c(cc3[C@@H](NC(=O)c3cc5c([nH]c6ccccc65)c(-c5ccc(C(F)(F)F)cc5)n3)[C@H]3COC(=O)[C@H]23)OCO4)cc(OC)c1OC`, the IC50 in the test with A549 came out at 34.1 µM; in the test on MDA-MB-231, 75.9 µM; with DU-145, 24.8 µM; in the test with HeLa, 32.1 µM; with HEK293, 63 µM; with HT-29, 46.5 µM.
As for `COc1cc([C@@H]2c3cc4c(cc3[C@@H](NC(=O)c3cc5c([nH]c6ccccc65)c(-c5cccc(Cl)c5)n3)[C@H]3COC(=O)[C@H]23)OCO4)cc(OC)c1OC`, the IC50 with A549 was determined as 3.16 µM; with MDA-MB-231, 3.29 µM; in the test on DU-145, 2.41 µM; in the test on HeLa, 6.09 µM; with HEK293 it was 131 µM; in the test with HT-29 it was 5.26 µM.
In the case of `COc1cc([C@@H]2c3cc4c(cc3[C@@H](NC(=O)c3cc5c([nH]c6ccccc65)c(-c5cccc(F)c5)n3)[C@H]3COC(=O)[C@H]23)OCO4)cc(OC)c1OC`, the IC50 in the test with A549 was found to be 36.4 µM; in the test with MDA-MB-231 it was 80.4 µM; in the test on DU-145 it was 48.4 µM; with HeLa it was 26.5 µM; with HEK293 it was 104 µM; in the test with HT-29, 55.7 µM.
As for `COc1cc([C@@H]2c3cc4c(cc3[C@@H](NC(=O)c3cc5c([nH]c6ccccc65)c(-c5cccnc5)n3)[C@H]3COC(=O)[C@H]23)OCO4)cc(OC)c1OC`, the half-maximal inhibitory concentration (IC50) in the test on A549 was 2.55 µM; with MDA-MB-231, 3.05 µM; with DU-145 it was 1.98 µM; with HeLa it was 4.72 µM; in the test on HEK293, 84.3 µM; with HT-29, 6.36 µM.
In the case of `COc1ccc(-c2nc(C(=O)N[C@@H]3c4cc5c(cc4[C@@H](c4cc(OC)c(OC)c(OC)c4)[C@H]4C(=O)OC[C@@H]43)OCO5)cc3c2[nH]c2ccccc23)cc1OC`, the concentration for half-maximal inhibition (IC50) was determined as 12.7 µM with A549; 15.5 µM with MDA-MB-231; 9.16 µM in the test with DU-145; 13.4 µM in the test on HeLa; 89.8 µM with HEK293; 14.3 µM with HT-29.
With `COc1ccc(-c2nc(C(=O)N[C@@H]3c4cc5c(cc4[C@@H](c4cc(OC)c(OC)c(OC)c4)[C@H]4C(=O)OC[C@@H]43)OCO5)cc3c2[nH]c2ccccc23)cc1`, the IC50 in the test with A549 came out at 29.4 µM; with MDA-MB-231, 34 µM; in the test with DU-145, 16.8 µM; in the test with HeLa it was 21.9 µM; with HEK293, 65 µM; in the test on HT-29, 35.6 µM.
Take `COc1cc([C@@H]2c3cc4c(cc3[C@@H](NC(=O)c3cc5c([nH]c6ccccc65)c(-c5ccc6c(c5)OCO6)n3)[C@H]3COC(=O)[C@H]23)OCO4)cc(OC)c1OC`: the IC50 with A549 was 21.8 µM; in the test with MDA-MB-231 it was 34.3 µM; in the test with DU-145, 14.5 µM; with HeLa it was 15.3 µM; in the test on HEK293 it was 70.6 µM; in the test on HT-29, 30.6 µM.
For `COc1cc([C@@H]2c3cc4c(cc3[C@@H](NC(=O)c3cc5c([nH]c6ccccc65)c(-c5ccc(F)cc5)n3)[C@H]3COC(=O)[C@H]23)OCO4)cc(OC)c1OC`, the IC50 in the test on A549 is 10.2 µM; in the test with MDA-MB-231, 10.7 µM; in the test with DU-145, 5.07 µM; in the test with HeLa, 15.5 µM; in the test with HEK293, 109 µM; with HT-29, 11.5 µM.
For the molecule `COc1cccc2c1C(=O)c1c(O)c3c(c(O)c1C2=O)C[C@@](O)(C(=O)CO)C[C@@H]3O[C@H]1C[C@H](N)[C@H](O)[C@H](C)O1` [DOXORUBICIN], the IC50 stood at 1.68 µM with A549, 1.32 µM in the test with MDA-MB-231, 1.86 µM in the test with DU-145 and 1.41 µM with HT-29.
Regarding `COc1cc(-c2nc(C(=O)N[C@@H]3c4cc5c(cc4[C@@H](c4cc(OC)c(OC)c(OC)c4)[C@H]4C(=O)OC[C@@H]43)OCO5)cc3c2[nH]c2ccccc23)cc(OC)c1OC`, the IC50 in the test on A549 amounted to 104 µM; in the test on MDA-MB-231, 58.8 µM; in the test with DU-145 it was 40.3 µM; in the test with HeLa it was 72.9 µM; in the test on HEK293, 168 µM; in the test on HT-29, 86.5 µM.
As to `COc1cc([C@@H]2c3cc4c(cc3[C@@H](NC(=O)c3cc5c([nH]c6ccccc65)c(-c5cccc6ccccc56)n3)[C@H]3COC(=O)[C@H]23)OCO4)cc(OC)c1OC`, the IC50 was found to be 56.9 µM in the test on A549; 27.9 µM in the test on MDA-MB-231; 22 µM in the test on DU-145; 33 µM with HeLa; 77.3 µM in the test on HEK293; 23 µM in the test on HT-29.
`COc1cc([C@@H]2c3cc4c(cc3[C@@H](NC(=O)c3cc5c([nH]c6ccccc65)c(-c5cccc(Oc6ccccc6)c5)n3)[C@H]3COC(=O)[C@H]23)OCO4)cc(OC)c1OC`: the IC50 in the test with A549 amounted to 5.19 µM; with MDA-MB-231, 7.52 µM; in the test with DU-145, 3.17 µM; in the test on HeLa, 11.2 µM; with HEK293, 102 µM; with HT-29, 10.3 µM.
In the case of `COc1cc([C@@H]2c3cc4c(cc3[C@H](O)[C@H]3COC(=O)[C@H]23)OCO4)cc(OC)c1OC` [PODOFILOX], the IC50 with MDA-MB-231 is 9.76 µM; with DU-145, 3.11 µM; in the test with HeLa it was 3.04 µM; with HT-29 it was 2.99 µM.
`COc1cc([C@@H]2c3cc4c(cc3[C@@H](NC(=O)c3cc5c([nH]c6ccccc65)c(-c5ccccc5)n3)[C@H]3COC(=O)[C@H]23)OCO4)cc(OC)c1OC`: the IC50 in the test on A549 came to 2 µM; in the test on MDA-MB-231, 2.6 µM; in the test on DU-145 it was 1.68 µM; in the test with HeLa, 5.26 µM; in the test with HEK293, 75 µM; with HT-29, 6.87 µM.

By IC50 is commonly meant the concentration that inhibits the measured activity by half.

The values are drawn from ChEMBL document CHEMBL4251624, “Synthesis of podophyllotoxin linked β-carboline congeners as potential anticancer agents and DNA topoisomerase II inhibitors” (Eur J Med Chem, 2018).
